From ChEMBL document CHEMBL1949603, “Discovery of CS-0777: A Potent, Selective, and Orally Active S1P1 Agonist” (ACS Med Chem Lett, 2011)
Activity calls are given as the source filed them. The calls are words filed in the database; no cut-off is given here.

Columns and labels:
[1] = Cmax in Sprague-Dawley rat at 1 mg/kg, po; format: ADME, organism-based; set-up: dose 1 mg/kg, route oral; details: in vivo
Procedure, shortened: (§1)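 Male Sprague−Dawley rats given one oral dose of parent drug at 0.1 or 1 mg/kg. Blood levels of parent and phosphate metabolite were measured over time. Bioavailability of the phosphate is the ratio of its AUC after oral dosing to its AUC after intravenous parent dosing at the same dose. Values are mean ± SD of four animals.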

[2] = system: Rattus norvegicus; assay: Lymphopenic activity in Lewis rat assessed as recovery in blood lymphocyte counts at 1 mg/kg, po after 5 days; format: functional, organism-based; set-up: dose 1 mg/kg
Procedure, shortened: (§2)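 Lewis rats received one oral dose of 0.1 or 1 mg/kg in 1% MC vehicle. Lymphocytes were counted by automatic hemacytometer and expressed relative to vehicle controls. n = 5 per group, mean ± SE.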

[3] = system: Rattus norvegicus; assay: Half life in Sprague-Dawley rat assessed as CS-0777-phosphate at 0.1 mg/kg, po; format: ADME, organism-based; set-up: dose 0.1 mg/kg, route oral; details: in vivo; procedure, shortened: as §1
[4] = system: Rattus norvegicus; assay: Lymphopenic activity in Lewis rat assessed as reduction in blood lymphocyte counts at 0.1 mg/kg, po after 12 hrs relative to control; format: functional; set-up: scale not given: the % may be the effect or the level left; procedure, shortened: as §2
[5] = system: Rattus norvegicus; assay: Lymphopenic activity in Lewis rat assessed as recovery of blood lymphocytes at 0.1 mg/kg, po after 48 hrs relative to control; format: functional; procedure, shortened: as §2
[6] = Cmax in Sprague-Dawley rat at 0.1 mg/kg, po; format: ADME, organism-based; set-up: dose 0.1 mg/kg, route oral; details: in vivo; procedure, shortened: as §1
[7] = Total body clearance in Sprague-Dawley rat at 0.1 mg/kg, iv; format: ADME, organism-based; set-up: dose 0.1 mg/kg, route intravenous; details: in vivo
Procedure, shortened: (§3)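 Clearance and steady-state volume of distribution were calculated from blood data after intravenous dosing of the parent drug to male Sprague−Dawley rats at 0.1 or 1 mg/kg. Values are mean ± SD of four animals.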

[8] = Oral bioavailability in Sprague-Dawley rat at 1 mg/kg; format: ADME, organism-based; details: in vivo; procedure, shortened: as §1
[9] = Tmax in Sprague-Dawley rat at 0.1 mg/kg, po; format: ADME, organism-based; set-up: dose 0.1 mg/kg, route oral; details: in vivo; procedure, shortened: as §1
[10] = AUC (0 to infinity) in Sprague-Dawley rat at 0.1 mg/kg, po; format: ADME, organism-based, Plasma; set-up: dose 0.1 mg/kg, route oral, time infinity; details: blood; procedure, shortened: as §1
[11] = system: Rattus norvegicus; assay: Oral bioavailability in Sprague-Dawley rat assessed as CS-0777-phosphate at 1 mg/kg; format: ADME, organism-based; details: in vivo; procedure, shortened: as §1
[12] = AUC (0 to infinity) in Sprague-Dawley rat at 1 mg/kg, po; format: ADME, organism-based, Plasma; set-up: time infinity, dose 1 mg/kg, route oral; details: blood; procedure, shortened: as §1
[13] = system: Rattus norvegicus; assay: Reduction of cumulative disease score in Lewis rat EAE model at 1 mg/kg, po administered daily for 20 days measured after 8 to 21 days relative to control; format: functional, organism-based; set-up: dose 1 mg/kg
Procedure, shortened: (§4)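 EAE was induced in 6-week-old female Lewis rats by injecting guinea pig myelin basic protein fragment 68−82 with adjuvant into both hind footpads on day 0. Dosing was oral, daily on days 0–20 (0.01–1 mg/kg). Clinical score (0–6 scale) was recorded daily on days 8–21 and summed to a cumulative score. Analysis used a nonparametric Dunnett test versus vehicle.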

[14] = Volume of distribution at steady state in Sprague-Dawley rat at 0.1 mg/kg, iv; format: ADME, organism-based; set-up: dose 0.1 mg/kg, route intravenous; details: in vivo, read-out: Vdss; procedure, shortened: as §3
[15] = system: Rattus norvegicus; assay: Cmax in Sprague-Dawley rat assessed as CS-0777-phosphate at 1 mg/kg, po; format: ADME, organism-based; set-up: dose 1 mg/kg, route oral; details: in vivo; procedure, shortened: as §1
[16] = system: Rattus norvegicus; assay: Reduction of cumulative disease score in Lewis rat EAE model at 0.1 mg/kg, po administered daily for 20 days measured after 8 to 21 days relative to control; format: functional, organism-based; set-up: dose 0.1 mg/kg; procedure, shortened: as §4
[17] = system: Rattus norvegicus; assay: Tmax in Sprague-Dawley rat assessed as CS-0777-phosphate at 1 mg/kg, po; format: ADME, organism-based; set-up: dose 1 mg/kg, route oral; details: in vivo; procedure, shortened: as §1
[18] = system: Rattus norvegicus; assay: AUC (0 to infinity) in Sprague-Dawley rat assessed as CS-0777-phosphate at 0.1 mg/kg, po; format: ADME, organism-based, Plasma; set-up: dose 0.1 mg/kg, route oral, time infinity; details: in vivo; procedure, shortened: as §1
[19] = system: Rattus norvegicus; assay: Oral bioavailability in Sprague-Dawley rat assessed as CS-0777-phosphate at 0.1 mg/kg; format: ADME, organism-based; details: in vivo; procedure, shortened: as §1
[20] = system: Rattus norvegicus; assay: Lymphopenic activity in Lewis rat assessed as reduction in blood lymphocyte counts at 1 mg/kg, po after 12 hrs relative to control; format: functional; set-up: scale not given: the % may be the effect or the level left; procedure, shortened: as §2
[21] = system: Rattus norvegicus; assay: Half life in Sprague-Dawley rat assessed as CS-0777-phosphate at 1 mg/kg, po; format: ADME, organism-based; set-up: dose 1 mg/kg, route oral; details: in vivo; procedure, shortened: as §1
[22] = Tmax in Sprague-Dawley rat at 1 mg/kg, po; format: ADME, organism-based; set-up: dose 1 mg/kg, route oral; details: in vivo; procedure, shortened: as §1
[23] = Half life in Sprague-Dawley rat at 1 mg/kg, po; format: ADME, organism-based; set-up: dose 1 mg/kg, route oral; details: in vivo; procedure, shortened: as §1
[24] = Volume of distribution at steady state in Sprague-Dawley rat at 1 mg/kg, iv; format: ADME, organism-based; set-up: dose 1 mg/kg, route intravenous; details: in vivo, read-out: Vdss; procedure, shortened: as §3
[25] = system: Rattus norvegicus; assay: Cmax in Sprague-Dawley rat assessed as CS-0777-phosphate at 0.1 mg/kg, po; format: ADME, organism-based; set-up: dose 0.1 mg/kg, route oral; details: in vivo; procedure, shortened: as §1
[26] = Half life in Sprague-Dawley rat at 0.1 mg/kg, po; format: ADME, organism-based; set-up: dose 0.1 mg/kg, route oral; details: in vivo; procedure, shortened: as §1
[27] = Oral bioavailability in Sprague-Dawley rat at 0.1 mg/kg; format: ADME, organism-based; details: in vivo; procedure, shortened: as §1
[28] = system: Rattus norvegicus; assay: Lymphopenic activity in Lewis rat assessed as recovery of blood lymphocytes at 1 mg/kg, po after 48 hrs relative to control; format: functional; procedure, shortened: as §2
[29] = Total body clearance in Sprague-Dawley rat at 1 mg/kg, iv; format: ADME, organism-based; set-up: dose 1 mg/kg, route intravenous; details: in vivo; procedure, shortened: as §3
[30] = system: Rattus norvegicus; assay: Tmax in Sprague-Dawley rat assessed as CS-0777-phosphate at 0.1 mg/kg, po; format: ADME, organism-based; set-up: dose 0.1 mg/kg, route oral; details: in vivo; procedure, shortened: as §1
[31] = system: Rattus norvegicus; assay: Lymphopenic activity in Lewis rat assessed as recovery in blood lymphocyte counts at 0.1 mg/kg, po after 5 days; format: functional, organism-based; set-up: dose 0.1 mg/kg; procedure, shortened: as §2
[32] = system: Rattus norvegicus; assay: AUC (0 to infinity) in Sprague-Dawley rat assessed as CS-0777-phosphate at 1 mg/kg, po; format: ADME, organism-based, Plasma; set-up: time infinity, dose 1 mg/kg, route oral; details: in vivo; procedure, shortened: as §1
[33] = target: Sphingosine 1-phosphate receptor 1 (Homo sapiens, UniProt P21453); assay: Agonist activity at human S1P1 receptor expressed in CHO-K1 cells by [35S]GTPgammaS binding assay; format: functional, cell-based
Sequence of Sphingosine 1-phosphate receptor 1 (Homo sapiens, UniProt P21453) (P21453 whole entry): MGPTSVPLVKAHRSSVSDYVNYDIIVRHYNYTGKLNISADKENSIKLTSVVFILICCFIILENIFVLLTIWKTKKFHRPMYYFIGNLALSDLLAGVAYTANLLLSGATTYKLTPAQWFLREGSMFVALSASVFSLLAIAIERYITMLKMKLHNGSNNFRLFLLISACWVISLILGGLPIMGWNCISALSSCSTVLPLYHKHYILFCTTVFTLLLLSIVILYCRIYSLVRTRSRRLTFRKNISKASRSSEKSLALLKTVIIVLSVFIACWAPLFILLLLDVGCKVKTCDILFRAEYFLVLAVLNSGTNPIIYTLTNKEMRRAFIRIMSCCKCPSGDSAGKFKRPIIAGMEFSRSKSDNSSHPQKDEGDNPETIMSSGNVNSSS
Procedure, shortened: (§5)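 Agonist-evoked [35S]GTPγS binding was measured on human or rat S1P1 or S1P3 expressed in transfected CHO-K1 cells.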

[34] = species on record: Rattus norvegicus; assay: Selectivity ratio of EC50 for rat S1P3R to EC50 for rat S1P1R; procedure, shortened: as §5
[35] = target: Sphingosine 1-phosphate receptor 5 (Homo sapiens, UniProt Q9H228); assay: Agonist activity at human S1P5R; format: functional
Sequence of Sphingosine 1-phosphate receptor 5 (Q9H228 whole entry): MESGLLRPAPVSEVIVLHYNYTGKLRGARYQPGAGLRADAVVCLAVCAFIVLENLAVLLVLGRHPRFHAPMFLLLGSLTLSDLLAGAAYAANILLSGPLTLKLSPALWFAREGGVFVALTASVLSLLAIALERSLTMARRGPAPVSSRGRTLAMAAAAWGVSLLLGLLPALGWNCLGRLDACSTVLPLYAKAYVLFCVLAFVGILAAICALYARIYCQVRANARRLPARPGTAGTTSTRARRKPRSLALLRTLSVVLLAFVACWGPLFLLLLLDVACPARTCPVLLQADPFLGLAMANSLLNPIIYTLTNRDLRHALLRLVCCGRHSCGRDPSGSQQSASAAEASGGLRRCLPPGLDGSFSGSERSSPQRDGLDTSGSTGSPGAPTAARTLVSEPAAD

[36] = Agonist activity at rat S1P3R expressed in CHO-K1 cells by [35S]GTPgammaS binding assay; format: functional, cell-based; procedure, shortened: as §5
[37] = species on record: Homo sapiens; assay: Selectivity ratio of EC50 for human S1P3R to EC50 for human S1P1R; procedure, shortened: as §5
[38] = target: Sphingosine 1-phosphate receptor 2 (Homo sapiens) (UniProt O95136); assay: Binding affinity to human S1P2R
Sequence of Sphingosine 1-phosphate receptor 2 (Homo sapiens) (O95136 whole entry): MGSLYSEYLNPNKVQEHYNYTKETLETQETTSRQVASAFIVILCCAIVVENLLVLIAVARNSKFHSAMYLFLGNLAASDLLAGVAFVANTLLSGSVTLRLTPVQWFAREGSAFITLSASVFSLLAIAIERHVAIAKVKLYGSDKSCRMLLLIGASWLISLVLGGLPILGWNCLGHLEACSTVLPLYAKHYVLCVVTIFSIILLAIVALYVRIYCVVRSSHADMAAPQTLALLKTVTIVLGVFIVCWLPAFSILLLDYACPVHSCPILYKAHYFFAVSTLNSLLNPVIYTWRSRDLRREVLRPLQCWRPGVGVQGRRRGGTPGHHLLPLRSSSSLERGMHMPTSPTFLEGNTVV

[39] = target: Sphingosine 1-phosphate receptor 1 (Rattus norvegicus, UniProt P48303); assay: Agonist activity at rat S1P1 receptor expressed in CHO-K1 cells by [35S]GTPgammaS binding assay; format: functional, cell-based; procedure, shortened: as §5
Sequence of Sphingosine 1-phosphate receptor 1 (Rattus norvegicus, UniProt P48303) (P48303 whole entry): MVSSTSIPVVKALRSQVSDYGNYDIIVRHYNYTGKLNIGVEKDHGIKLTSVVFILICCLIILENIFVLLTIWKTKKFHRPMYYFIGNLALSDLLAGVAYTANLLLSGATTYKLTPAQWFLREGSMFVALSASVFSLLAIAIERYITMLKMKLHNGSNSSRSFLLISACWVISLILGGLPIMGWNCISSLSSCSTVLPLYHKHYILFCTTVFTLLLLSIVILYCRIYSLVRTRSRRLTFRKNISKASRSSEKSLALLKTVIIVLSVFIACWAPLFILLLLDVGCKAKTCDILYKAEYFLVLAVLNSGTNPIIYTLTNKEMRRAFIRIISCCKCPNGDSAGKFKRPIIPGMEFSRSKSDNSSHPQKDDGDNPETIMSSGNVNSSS

[40] = target: Sphingosine 1-phosphate receptor 3 (Homo sapiens, UniProt Q99500); assay: Agonist activity at human S1P3R expressed in CHO-K1 cells by [35S]GTPgammaS binding assay; format: functional, cell-based; procedure, shortened: as §5
Sequence of Sphingosine 1-phosphate receptor 3 (Q99500 whole entry): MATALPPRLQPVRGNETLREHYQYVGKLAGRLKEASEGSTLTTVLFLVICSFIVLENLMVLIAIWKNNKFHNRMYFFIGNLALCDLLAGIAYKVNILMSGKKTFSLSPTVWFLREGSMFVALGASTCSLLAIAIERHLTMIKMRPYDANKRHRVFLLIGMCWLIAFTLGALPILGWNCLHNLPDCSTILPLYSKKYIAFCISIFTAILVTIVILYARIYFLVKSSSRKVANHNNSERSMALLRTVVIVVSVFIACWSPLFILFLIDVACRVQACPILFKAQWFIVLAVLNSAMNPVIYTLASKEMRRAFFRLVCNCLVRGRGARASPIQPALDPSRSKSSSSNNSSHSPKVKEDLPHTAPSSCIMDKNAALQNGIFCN

Compound: Cc1ccc(CCCC(=O)c2ccc(CC[C@@](C)(N)CO)n2C)cc1
- Cmax [1]: 18.2 ng/mL
- Activity [2]: inactive
- t1/2 [3]: 10.9 h
- Activity [4]: 27.4%
- Activity [5]: 71.5%
- Cmax [6]: 1.89 ng/mL
- clearance [7]: 38 mL/min/kg
- bioavailability [8]: 69.5%
- Tmax [9]: 4.75 h
- AUC(0-inf) [10]: 31.7 ng·h/mL
- F [11]: 90.8%
- AUC(0-inf) [12]: 346 ng·h/mL
- Activity [13]: Active
- Vd [14]: 17.1 L/kg
- Cmax [15]: 220 ng/mL
- Activity [16]: Active
- Tmax [17]: 9 h
- AUC [18]: 686 ng·h/mL
- F [19]: 80.6%
- Activity [20]: 18.4%
- t1/2 [21]: 11.6 h
- Tmax [22]: 3.25 h
- half-life [23]: 10.4 h
- Vd [24]: 18.1 L/kg
- Cmax [25]: 26.4 ng/mL
- half-life [26]: 5.4 h
- bioavailability [27]: 72.2%
- Activity [28]: 30.1%
- clearance [29]: 33.7 mL/min/kg
- Tmax [30]: 9.5 h
- Activity [31]: inactive
- AUC [32]: 6280 ng·h/mL

Compound: Cc1ccc(CCCC(=O)c2ccc(CC[C@@](C)(N)COP(=O)(O)O)n2C)cc1
- EC50 [33]: 1.1 nM
- Ratio EC50 [34]: 100
- EC50 [35]: 21 nM
- EC50 [36]: 200 nM
- Ratio EC50 [37]: 320
- Activity [38]: inactive
- EC50 [39]: 1.8 nM
- EC50 [40]: 350 nM

Compound: CCCCCCCCc1ccc(CC[C@](N)(CO)COP(=O)(O)O)cc1 [FTY720-P]
- EC50 [36]: 1.3 nM
- Activity [38]: inactive
- EC50 [39]: 0.29 nM
